For data set [1], the system named is SH-SY5Y. Kind of data set: Cytotoxicity against human SH-SY5Y cells assessed as reduction in cell viability at 5 to 10 uM measured after 24 hrs by MTS assay. The class given is cell-based. Summed up:
(§1)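 SH-SY5Y human neuroblastoma cells grown in Advanced DMEM with 10% FBS at 37 °C, 5% CO2, and switched to serum-depleted medium before treatment. Compounds (20 mM DMSO stocks) were applied at 5, 10 or 50 μM for 24 h. Viability read by MTS assay.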
A general note: Tetrazolium assays rely on reduction of a dye to a coloured formazan, in cell work by metabolically active cells.

Data set [2] is described as follows: Cytotoxicity against human SH-SY5Y cells assessed as cell viability at 50 uM measured after 24 hrs by MTS assay relative to control. The class given is cell-based. As to conditions: read-out: Activity. Put shortly:
as §1

The test system of data set [3] is Mus musculus. Nature of the data set: Antidepressant-like activity in Swiss mouse assessed as reduction in immobility time at 3 to 10 mg/kg, ip administered as single dose for 30 mins prior to testing measured for last 4 mins of 6 mins test by tail suspension test. The class given is functional, organism-based.
The target in data set [4] is T1, Amine oxidase [flavin-containing] A (Homo sapiens, UniProt P21397).
T1 sequence (P21397 whole entry): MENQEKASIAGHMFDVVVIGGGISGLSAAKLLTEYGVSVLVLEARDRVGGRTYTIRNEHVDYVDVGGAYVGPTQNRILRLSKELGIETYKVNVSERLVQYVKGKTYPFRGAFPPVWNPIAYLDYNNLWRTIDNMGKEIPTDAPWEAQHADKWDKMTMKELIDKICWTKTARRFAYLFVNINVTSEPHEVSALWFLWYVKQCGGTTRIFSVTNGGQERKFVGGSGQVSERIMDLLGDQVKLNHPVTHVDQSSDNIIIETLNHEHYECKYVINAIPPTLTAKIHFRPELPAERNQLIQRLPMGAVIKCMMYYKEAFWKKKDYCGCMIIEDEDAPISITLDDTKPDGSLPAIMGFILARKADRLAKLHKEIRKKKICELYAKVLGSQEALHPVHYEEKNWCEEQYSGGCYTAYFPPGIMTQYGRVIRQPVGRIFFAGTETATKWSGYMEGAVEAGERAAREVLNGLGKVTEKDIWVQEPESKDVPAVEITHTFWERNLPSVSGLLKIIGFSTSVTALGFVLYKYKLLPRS
Conditions: 20 min.

The nature of data set [5]: Photoisomerization of the compound in D2O incubated for 7 days under sunlight by NMR analysis.
Data set [6] can be described thus: Solubility of the compound in pH 7.4 sodium phosphate buffer at >100 uM. The class given is physicochemical.
Data set [7] relates to Mus musculus. Kind of data set: Antidepressant-like activity in Swiss mouse assessed as reduction in immobility time at 30 mg/kg, ip administered as single dose for 30 mins prior to testing measured for last 4 mins of 6 mins test by tail suspension test. The class given is functional, organism-based.
Data set [8] can be described thus: Apparent permeability across absorptive direction in Sprague-Dawley rat ileum at 50 uM measured after 20 mins LC-MS/MS analysis. The class given is ADME, tissue-based.
The test system of data set [9] is SH-SY5Y. Kind of data set: Neuroprotective activity against 6-OHDA-induced toxicity in human SH-SY5Y cells assessed as LDH release at 5 uM pretreated for 30 mins followed by 6-OHDA challenge and measured after 24 hrs by cytotox-onetm homogeneous membrane integrity assay (reference value: 135%). The class given is functional. (In general: LDH in the medium is a marker of cell lysis.)

Data set [10] has as its system SH-SY5Y. Nature of the data set: Neuroprotective activity against 6-OHDA-induced toxicity in human SH-SY5Y cells assessed as reduction in propidium iodide positive cells at 5 uM pretreated for 30 mins followed by 6-OHDA challenge and measured after 24 hrs by propidium iodide staining-based flow cytometric analysis relative to 6-OHDA. The class given is functional. Summed up:
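SH-SY5Y cells were grown in Advanced DMEM with 10% FBS at 37 °C, 5% CO2 to 80% confluence, then switched to serum-depleted medium. Compound (5 μM, from a 20 mM DMSO stock) was added 30 min before 6-OHDA (100 μM). After 24 h, PI staining was read by flow cytometry. Runs were n ≥ 2, each in duplicate, with one-way ANOVA and Bonferroni.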

Activity calls are given as the source filed them. The calls are words filed in the database; no cut-off is given here. A value given as a limit tells only on which side of the number the result lay.

In the case of `C#CCN1CCC(/C=C\c2ccccc2)CC1.Cl`, in the data set with SH-SY5Y [1], the Activity result is recorded as “Non-Toxic”. Also, the viability at 24 h, 50 µM in [2] is > 80%. Besides, the Activity result in the data set on Mus musculus [3] is “inactive”.

Turning to `C#CCN1CCCC(CCc2ccc(F)cc2)C1` (racemic), the activity at 100 µM in data set [4] is 93.1%. The same measure, in the same setting: as for `C#CCN1CCC(/C=C\c2ccc(C)cc2)CC1`, the figure is 62.2%; as for `C#CCN1CCC(/C=C/c2ccc(C)cc2)CC1`, 57.3%; as for `C#CCN1CCC(CCc2ccc(C(F)(F)F)cc2)CC1`, 62.3%.

`C#CCN1CCC(CCc2ccc(O)cc2)CC1`: in data set [4], the activity at 100 µM came out at 67.7%. The same measure, in the same setting: as for `C#CCN1CCC(/C=C/c2ccc(S(C)(=O)=O)cc2)CC1`, the figure is 68.7%. For the compound `C#CCN1CCC(/C=C/c2ccc(C(F)(F)F)cc2)CC1` [listing 1 of 2 here], the Drug metabolism result in data set [5] is reported as “Metabolite not detected”.

As to `C#CCN1CCC(/C=C/c2ccc(OC)cc2)CC1`, the activity at 100 µM in data set [4] worked out at 56.1%. On to `C#CCN1CCC(CCc2ccc(C(C)C)cc2)CC1`, for which the solubility result in data set [6] was “Insoluble”. Consider `C#CCN1CCC(CCc2ccc(C)cc2)CC1`, for which the activity at 100 µM in [4] was 68.1%. In the case of `CN(C)CCCN1c2ccccc2CCc2ccccc21`, the Activity entry in the data set on Mus musculus [7] is “Active”.

For `C#CCN1CCC(CCc2cccc(C(F)(F)F)c2)CC1`, the activity at 100 µM in data set [4] was found to be 71.6%.

For orientation: Papp A→B means the apparent permeability from the apical to the basolateral side of a cell layer. In the case of `COCCc1ccc(OCC(O)CNC(C)C)cc1` (centres undefined) [METOPROLOL], the Papp A→B at 20 min, 50 µM in [8] amounted to 14 ×10⁻⁶ cm/s. In the case of `C#CCN1CCC(/C=C\c2ccc(Cl)cc2)CC1`, the solubility entry in data set [6] was “Insoluble”. Take `C#CCN1CCC(CCc2ccccc2)CC1`: in data set [6], the solubility entry is recorded as “Insoluble”. Regarding `C#CCN1CCC(CCc2ccc(OC)cc2)CC1`, the activity at 100 µM in data set [4] is 62.2%. On the same count and under the same terms, as for `C#CCN1CCC(/C=C/c2ccc(C(F)(F)F)cc2)CC1` [listing 2 of 2 here], the figure is 64.9%; as for `C#CCN1CCCC(/C=C/c2cc(F)c(F)cc2F)C1` (racemic), 102%; as for `C#CCN1CCCC(CCc2cc(F)c(F)cc2F)C1` (racemic), 86%. The same measure, in the same setting: as for `C#CCN1CCC(CCc2ccc(C(N)=O)cc2)CC1`, the figure is 75.1%.

In the case of `C#CCN1CCC(CCc2ccc(Cl)cc2)CC1`, the activity at 100 µM in data set [4] came out at 67.7%. With `C#CCN1CCC(CCc2ccc(C#N)cc2)CC1.Cl`, the Activity result in the data set with SH-SY5Y [1] was “Non-Toxic”; in the data set with SH-SY5Y [9], 82%. In addition, the viability at 24 h, 50 µM in data set [2] was > 80%.

As to `C#CCN1CCC(CCc2cc(F)c(F)cc2F)CC1`, the activity at 100 µM in data set [4] was 65.6%. Same read-out and setting: as for `C#CCN1CCC(/C=C\c2ccc(C(N)=O)cc2)CC1`, the figure is 89.5%. For `C#CCN1CCC(/C=C/c2ccc(F)cc2)CC1.Cl`, the Activity entry in the data set on SH-SY5Y [1] is “Non-Toxic”; in the data set on SH-SY5Y [9], 76%. Moreover, in [2], the viability at 24 h, 50 µM is > 80%. On to `C#CCN1CCC(/C=C/c2ccc(C#N)cc2)CC1`, for which the solubility entry in data set [6] is “Insoluble”. Regarding `C#CCN1CCC(CCc2ccc(C(C)C)cc2)CC1.Cl`, the Activity result in the data set on SH-SY5Y [1] is given as “Non-Toxic”; in the data set with SH-SY5Y [9] it was 82%. In addition, the viability at 24 h, 50 µM in data set [2] was > 80%. In the data set with SH-SY5Y [10], the “fold change (FC)” value is given as 0.68.

As for `C#CCN1CCCC(/C=C/c2ccc(F)cc2)C1` (racemic), the activity at 100 µM in data set [4] stood at 91%. `C#CCN1CCC(/C=C/c2ccc(Br)cc2)CC1`: in data set [4], the activity at 100 µM came to 54.5%. On the same count and under the same terms, as for `C#CCN1CCC(/C=C/c2ccc(C(N)=O)cc2)CC1`, the figure is 64.8%. On the same count and under the same terms, as for `C#CCN1CCC(/C=C\c2ccc(C(F)(F)F)cc2)CC1`, the figure is 80.1%; as for `C#CCN1CCC(CCc2ccc(F)cc2)CC1`, 76.9%.

With `C#CCN1CCC(/C=C/c2ccc(C(C)C)cc2)CC1`, in data set [6], the solubility result is “Insoluble”. Regarding `C#CCN1CCC(/C=C\c2ccc(S(C)(=O)=O)cc2)CC1`, the activity at 100 µM in data set [4] is 70.6%.
